# ASAP1 inh – inhibitors of human ASAP1 ArfGAP activity, primary screen, biochemical, fluorescence polarization | Arf-GAP with SH3 domain, ANK repeat and PH domain-containing protein 1 (Homo sapiens), … | ASAP1-stimulated ARF1 GTP hydrolysis, GDP FP detection | inhibition, % at 16.5 µM | 0.19% of 360,000 active; in the data active = inhibition above about 25%;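 note: 0% = vehicle with enzyme and substrate and 100% = no enzyme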
# ARFGAP1 inhibitor – inhibitors of rat ARFGAP1 GAP activity, primary screen, biochemical, fluorescence polarization, GDP tracer; ADP-ribosylation factor GTPase-activating protein 1 (Rattus norvegicus), Q62848; Arfgap1-stimulated ARF1 GTP hydrolysis, GDP FP detection; inhibition, % at 16.5 µM; 0.26% of 360,000 active; AID 651572, 2012;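 active = inhibition above a per-plate limit, mean inhibition of low control wells plus 3 SD, cut at about 25% in these data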;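 note: 0% = DMSO wells with enzyme and 100% = wells lacking Arfgap1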
# Target sequence (Q62848 1-136 limits assumed): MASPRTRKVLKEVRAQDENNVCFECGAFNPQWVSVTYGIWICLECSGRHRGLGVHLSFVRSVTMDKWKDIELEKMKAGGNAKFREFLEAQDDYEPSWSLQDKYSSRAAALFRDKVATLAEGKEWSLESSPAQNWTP
#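 System: truncated rat Arfgap1 GAP domain / Benchmarks: high control wells lacking Arfgap1, low control full reaction with DMSO / Times: compound-enzyme preincubation 20 min, reaction 120 min, detection 60 min, 25 °C / Repeats: one replicate per compound / Also added: human ARF1(Δ1-17)-GTP substrate / Measured by: Tracer-displacement fluorescence polarization with EDTA stop, 620/688 nm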
# Rev-erbA mod – modulators of Rev-erb alpha DNA binding, primary screen, biochemical, FITC-DNA, fluorescence polarization, uHTS | Nuclear receptor subfamily 1 group D member 1 (Homo sapiens), P20393 | activity, % at 10 µM | 0.79% of 370,000 active | AID 1259318, 2017 | Rev-erbα–FITC-DNA binding, 90 min;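 active = activity above about 14%, limit read from the data; passing the limit was not always enough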;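 note: 0% = DMSO wells with 35 nM protein and 100% = DMSO wells with 750 nM protein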
# MsrA inhibitor – bovine MsrA enzyme inhibitors, primary screen, biochemical, absorbance, HTS. purified bovine MsrA, absorbance read-out. Methionine sulfoxide reductase A (Bos taurus). 0.75% of 360,000 active. AID 651718, 2012. inhibition, % at 15.5 µM;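 note: 0% = vehicle wells with enzyme and 100% = reference inhibitor wells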
# MsrA act – bovine MsrA enzyme activators, primary screen, biochemical, absorbance, HTS; purified bovine MsrA, absorbance read-out; activation, % at 10.6 µM; 0.3% of 360,000 active; AID 602163, 2012; in the data active = activation above about 7.5%;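 note: 0% = vehicle and 100% = reference activator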
# HGIII-sPLA2 inh – human group III sPLA2 inhibitors, primary screen, biochemical, QFRET, BODIPY PC-A2 liposome substrate. Group 3 secretory phospholipase A2 (Homo sapiens), Q9NZ20. QFRET BODIPY PC-A2 liposome hydrolysis, fluorescence. inhibition, % at 12.2 µM. 0.56% of 370,000 active. AID 743126, 2013;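 active = inhibition above mean plus 3 SD of compounds lying within the high and low control bounds, cut at about 19% in these data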;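 note: 0% = median of test compound wells and 100% = no enzyme DMSO wells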
# Target sequence (Q9NZ20 whole entry, looked up): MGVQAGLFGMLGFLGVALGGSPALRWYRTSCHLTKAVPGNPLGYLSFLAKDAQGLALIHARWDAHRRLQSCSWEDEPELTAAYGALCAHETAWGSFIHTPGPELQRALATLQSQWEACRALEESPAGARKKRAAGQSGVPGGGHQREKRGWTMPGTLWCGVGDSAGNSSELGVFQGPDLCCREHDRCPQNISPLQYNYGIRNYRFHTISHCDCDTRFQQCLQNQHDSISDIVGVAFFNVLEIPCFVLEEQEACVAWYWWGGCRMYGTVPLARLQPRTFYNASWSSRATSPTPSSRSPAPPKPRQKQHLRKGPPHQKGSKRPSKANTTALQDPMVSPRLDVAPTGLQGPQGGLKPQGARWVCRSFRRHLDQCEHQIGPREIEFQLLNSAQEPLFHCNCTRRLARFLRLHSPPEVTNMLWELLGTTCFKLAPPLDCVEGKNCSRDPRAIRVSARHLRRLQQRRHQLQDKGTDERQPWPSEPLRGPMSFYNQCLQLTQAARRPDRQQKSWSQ
# MsrA conf – bovine MsrA inhibitors, retest, confirmation, biochemical, absorbance, HTS | shares compounds with MsrA inhibitor | purified bovine MsrA, absorbance read-out | inhibition, % at 15.5 µM | 41% of 2,300 active;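 note: coupled to thioredoxin reductase with NADPH and selenocystamine and DMSO as substrate; 0% = vehicle only and 100% = full effect of reference inhibitor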
# Starred values were filed as active, the others as inactive; . = no result given. Sampled rows, rich in hits. Any-hit rate of the full collection: about 2.7%. Cut-off read from the data, not from the text of the source, unless noted: active = inhibition above about 4.5%; inactive = the rest.
SMILES,ASAP1 inh,ARFGAP1 inhibitor,Rev-erbA mod,MsrA inhibitor,MsrA act,HGIII-sPLA2 inh,MsrA conf
CC1(C)CC(=O)c2cnc(N3CCc4ccccc43)nc2C1,-2.6,0.1,-1.3,0.1,-6.7,4.0,.
COc1ccc(CC(=O)Nc2ccc(C)cc2S(=O)(=O)N2CCOCC2)cc1OC,.,.,6.8,.,.,-3.2,.
COc1ccc(C(=O)C[n+]2ccc3c(c2)nc(Cc2ccccc2)n3C)cc1,.,.,5.9,.,.,3.7,.
COc1ccc(-c2nc(C)ncc2N=Nc2ccccc2)cc1,5.0,-18.9,1.6,0.1,-9.6,4.7,.
Cc1ccc(C(C)C)cc1OCC(=O)Nc1nnc(C2CC2)s1,2.2,-10.9,-6.8,0.5,-2.6,-2.6,.
O=C(OCC(=O)N1CCN(C(=O)c2ccco2)CC1)c1ccccc1NCCO,-3.5,6.7,1.4,4.7*,-2.5,8.3,1.4
CC(=O)Nc1cc(OC(C)=O)c2nonc2c1OC(C)=O,-9.2,-10.3,0.9,28.5*,5.3,7.3,-0.6
Cc1ccc(C(=O)Nc2nc(-c3ccccn3)cs2)s1,6.6,-0.7,2.4,1.9,-3.0,7.0,.
CN(CCCOC(=O)c1occ2ccccc12)C1CN(Cc2cn(Cc3ccccc3Cl)nn2)S(=O)(=O)C1 (centres undefined),.,.,2.7,.,.,-19.1,.
Cn1c(=O)n(C)c2cc(/C=C3/SC(=O)N(CC(=O)N4CCOCC4)C3=O)ccc21,20.9,1.4,-1.9,4.8*,-3.9,9.3,4.5
C[C@H](O)[C@@H]1C(=O)N2CCc3c([nH]c4c(-c5ccccc5)cccc34)[C@@H]2C[C@@H]1N(C)C(=O)c1cc(Cl)cc(Cl)c1,-5.0,-0.6,-1.1,-0.5,.,-5.3,.
O=C(N/N=C/c1sc(N2CCOCC2)nc1-c1ccccc1)c1ccccc1O,-16.6,-8.2,-3.8,6.5*,-5.9,-9.6,5.1*
CCOC(=O)[C@]12CCC=C1N(Cc1cccc3ccccc13)C(=O)[C@H](CC(=O)NCC1CCCCC1)C2,-10.0,-0.2,4.7,0.9,-1.0,-16.9,.
Cc1nnc(N/N=C\c2ccc(-c3cccc(C(=O)O)c3)o2)n1N,-7.0,0.7,-0.5,5.0*,2.8,-4.2,6.0*
O=C(N/N=C/c1ccc(O)c(O)c1)N/N=C/c1ccc(O)c(O)c1,3.5,8.6,-22.8,5.7*,-10.1,-10.8,2.9
CC(=O)Nc1nc(C)c(-c2csc(Nc3cccc([N+](=O)[O-])c3)n2)s1,11.8,9.6,5.7,1.0,-11.7,-13.6,.
Cc1ccc2cc(CCNC(=O)C3CCCC3)c(=O)[nH]c2c1,0.9,-1.2,-3.0,0.5,-8.6,1.7,.
CC1(C)OC(=O)C(=NNc2ccccc2C(=O)O)C(=O)O1,5.6,-7.4,10.7,4.9*,-4.6,7.0,2.4
O=C(Nc1ccc(N2CCOCC2)cc1)c1csc([C@@H]2C[C@H](O)[C@@H](CO)O2)n1,1.5,4.1,0.9,-0.8,-4.6,6.9,.
COCCCNC(=O)C(=O)N/N=C/c1cc2c(cc1Br)OCO2,-8.9,1.0,9.8,5.0*,-2.9,-2.5,2.9
Cc1nc2scc(-c3cccs3)c2c(=O)n1-n1cccc1,2.7,-6.8,2.4,15.2*,1.1,-5.2,10.5*
CN(C)CCNC(=O)c1coc(=O)c(Br)c1,0.1,8.0,5.2,4.2,-2.7,-1.1,.
Cc1ccc(S(=O)(=O)NC(=O)Nc2ccc(N(C)C)cc2)cc1,-84.1,-109.8,-0.6,1.3,-2.0,16.6,.
Nc1nnc(CC(=O)N/N=C/c2ccc(-c3cccc(C(=O)O)c3)o2)s1,-5.9,6.4,2.8,5.2*,-6.9,-3.6,4.9*
COc1ccc(/C=C\C(=O)c2c(O)ccc3c(C)cc(=O)oc23)cc1OC,-9.0,10.2,-1.9,5.2*,-3.5,-7.9,4.3
SMILES,ASAP1 inh,ARFGAP1 inhibitor,Rev-erbA mod,MsrA inhibitor,MsrA act,HGIII-sPLA2 inh,MsrA conf
O=[N+]([O-])c1ccc(N=Nc2ncc[nH]2)cc1,-4.8,2.8,3.6,1.5,-7.0,-6.3,.
COCCCNc1nc2ccccc2nc1NS(=O)(=O)c1cccs1,-9.2,-2.9,4.3,5.2*,-3.6,-6.0,3.4
COc1ccc(/C=N/N=C2/NC(=O)C(CC(=O)O)S2)cc1OCc1ccc(Cl)cc1 (centres undefined),-6.5,-9.0,-5.0,7.3*,-10.4,2.1,5.9*
O=C(CSC(=S)N1CCCC1)N/N=C/c1c(O)[nH]c(=S)[nH]c1=O,1.5,6.2,11.1,5.2*,-1.3,0.2,5.2*
COc1ccc(-c2nc3ccccc3nc2-c2ccc(OC)cc2)cc1,2.7,4.4,4.7,0.7,-2.0,-6.5,.
CN(C)c1oc(-c2cccs2)nc1C#N,-6.3,10.5,2.7,4.9*,-5.6,3.8,2.8
O=c1cc(-c2ccc(O)c(O)c2)oc2c(C3O[C@H](CO)[C@@H](O)[C@H](O)[C@H]3O)c(O)cc(O)c12 (some centres undefined),-5.0,-1.5,-3.8,5.6*,-4.0,5.3,4.0
COC(=O)[C@H]1C[C@@]2(N3CCCCC3)c3ccccc3N(S(=O)(=O)c3ccccc3)[C@H]2N1,.,.,-6.7,.,.,-1.0,.
CCN(CC)CCOC(=O)c1ccc(NC(=O)/C=C/c2cccs2)cc1,-10.0,-7.2,-0.3,5.5*,-2.2,3.4,2.7
COc1ccc(/C=C2\CC3(OC(=O)C4CCCC4)CCCN2C3)cc1 (centres undefined),.,.,0.8,.,.,5.1,.
CCCCNC(=O)NS(=O)(=O)c1ccc(NC(=O)CSc2nnc(-c3cccs3)n2-c2ccc(OC)cc2)cc1,.,.,-4.4,.,.,-35.0,.
CC(C)C1S/C(=N/N=C/c2cccs2)NC1=O (centres undefined),10.7,10.2,2.4,6.8*,-8.1,-3.8,3.5
COc1ccc(/C=C2\SC(=O)N(CCNC(=O)C3CSC4(C)CCC(=O)N34)C2=O)cc1 (centres undefined),17.5,-3.2,-3.1,6.4*,-7.5,-4.5,3.0
O=[N+]([O-])c1ccc(N=NN(CCO)CCO)cc1,-3.8,-4.1,-1.6,5.3*,-13.4,6.0,2.4
CC(OP(=O)(O)C(NC(=O)[C@H](Cc1ccc(O)cc1)NC(=O)OC(C)(C)C)C(C)C)C(=O)O (some centres undefined),.,.,2.1,.,.,9.7,.
C[C@@H]1C(=O)N2N=Cc3cc4ccccc4cc3[C@H]2N2N=Cc3cc4ccccc4cc3[C@@H]12,.,.,-2.6,.,.,3.7,.
COc1ccc(-c2csc3nc(C)n(-n4cccc4)c(=O)c23)cc1,6.7,2.8,-3.4,8.6*,-2.4,-3.2,3.5

# High-throughput results (PubChem BioAssay)
